System: not listed separately
Experiment: Antiproliferative activity against human HT-29 cells assessed as cell viability at 100 uM after 72 hrs under normoxic conditions by MTT assay relative to control
Type: cell-based
Conditions: read-out: Activity
Outline: (§1)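 HT-29 cells in high-glucose DMEM with 20% FBS were seeded at 1·10^4/well and treated 24 h later. Incubation was under normoxia (20% O2, air with 5% CO2) at 37 °C for 16, 48 or 72 h. Viability was read by MTT reduction (1 mg/ml, 30 min), with formazan in DMSO read at 550 nm, relative to untreated control set at 100%. Quadruplicates on at least three cell batches.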

Q: Which viability at 72 h, 100 µM does the source give for `O=c1[nH]c2cc(Cl)c([N+](=O)[O-])cc2c(=O)n1O` here?
A: 61.2%

System: not listed separately
Experiment: Antiproliferative activity against human HT-29 cells assessed as cell viability at 100 uM after 48 hrs under normoxic conditions by MTT assay relative to control
Type: cell-based
Conditions: read-out: Activity
Outline: as §1

Q: Which viability at 48 h, 100 µM does the source give for `O=c1[nH]c2cc(Cl)c([N+](=O)[O-])cc2c(=O)n1O` here?
A: 72.5%

System: HT-29
Experiment: Antiproliferative activity against human HT-29 cells assessed as cell viability at 30 uM after 48 hrs under hypoxic conditions by MTT assay relative to control
Type: functional
Conditions: HT-29, 48 h, read-out: Activity
Outline: (§2)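 HT-29 cells were grown in high-glucose DMEM with 20% FBS, seeded at 1·10^4/well and dosed 24 h later. Incubation was in a hypoxic chamber (0.1% O2, 5% CO2, balance N2) for 16, 48 or 72 h. Cells were washed, given MTT 1 mg/ml for 30 min at 37 °C, and formazan was dissolved in DMSO and read at 550 nm. Viability is % of untreated control, mean ± S.E.M.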

Q: Which viability at 30 µM does the source give for `O=c1[nH]c2cc(Cl)c([N+](=O)[O-])cc2c(=O)n1O` here?
A: 45.7%

System: not listed separately
Experiment: Antiproliferative activity against human HT-29 cells assessed as cell viability at 300 uM after 48 hrs under normoxic conditions by MTT assay relative to control
Type: cell-based
Conditions: read-out: Activity
Outline: as §1

Q: Which viability at 48 h, 300 µM does the source give for `O=c1[nH]c2cc(Cl)c([N+](=O)[O-])cc2c(=O)n1O` here?
A: 77.6%

System: HT-29
Experiment: Antiproliferative activity against human HT-29 cells assessed as cell viability at 300 uM after 72 hrs under hypoxic conditions by MTT assay relative to control
Type: functional
Conditions: HT-29, 72 h, read-out: Activity
Outline: as §2

Q: For `O=c1[nH]c2cc(Cl)c([N+](=O)[O-])cc2c(=O)n1O`, which viability at 300 µM is on record?
A: 63.5%

System: HT-29
Experiment: Antiproliferative activity against human HT-29 cells assessed as cell viability at 100 uM after 72 hrs under hypoxic conditions by MTT assay relative to control
Type: functional
Conditions: HT-29, 72 h, read-out: Activity
Outline: as §2

Q: With `O=c1[nH]c2cc(Cl)c([N+](=O)[O-])cc2c(=O)n1O` as the molecule, how does the viability at 100 µM read?
A: 55.9%

Biological target: Carbonic anhydrase 1 (Homo sapiens, UniProt P00915)
Sequence (P00915 whole entry): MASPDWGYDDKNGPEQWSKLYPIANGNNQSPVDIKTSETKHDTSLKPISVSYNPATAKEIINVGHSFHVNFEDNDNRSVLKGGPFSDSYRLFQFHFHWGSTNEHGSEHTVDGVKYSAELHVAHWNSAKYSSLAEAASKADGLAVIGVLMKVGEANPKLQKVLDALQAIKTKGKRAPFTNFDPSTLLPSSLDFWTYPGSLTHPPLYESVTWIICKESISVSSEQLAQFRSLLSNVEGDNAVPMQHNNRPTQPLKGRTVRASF
Experiment: Inhibition of recombinant human carbonic anhydrase 1 preincubated for 15 mins prior to testing by phenol red based stopped-flow CO2 hydration assay
Conditions: not given

Q: Which Ki does the source give for `O=c1[nH]c2cc(Cl)c(-n3ccnc3)cc2c(=O)n1O` here?
A: > 10 µM

Q: For `Nc1ccc2[nH]c(=O)n(O)c(=O)c2c1`, which Ki is on record?
A: > 10 µM

Q: Which Ki does the source give for `O=c1[nH]c2ccc(-n3cnnc3)cc2c(=O)n1O` here?
A: > 10 µM

Q: With `O=c1[nH]c2ccc(Cl)cc2c(=O)n1O` as the molecule, how does the Ki read?
A: > 10 µM

Q: For `O=C(NCc1ccccc1)Nc1cc2c(=O)n(O)c(=O)[nH]c2cc1Cl`, which Ki is on record?
A: > 10 µM

Q: For `O=C(O)COn1c(=O)[nH]c2cc(Cl)c([N+](=O)[O-])cc2c1=O`, which Ki is on record?
A: > 10 µM

Q: With `O=C(O)c1ccccc1C(=O)Nc1ccc2[nH]c(=O)n(O)c(=O)c2c1` as the molecule, how does the Ki read?
A: > 10 µM

Q: For `O=c1[nH]c2cc(Cl)c([N+](=O)[O-])cc2c(=O)n1O`, which Ki is on record?
A: > 10 µM

Biological target: Carbonic anhydrase 9 (Homo sapiens, UniProt Q16790)
Conditions: not given

Q: With `O=c1[nH]c2cc(Cl)c(-n3ccnc3)cc2c(=O)n1O` as the molecule, how does the Ki read?
A: 0.0749 µM

Q: With `Nc1ccc2[nH]c(=O)n(O)c(=O)c2c1` as the molecule, how does the Ki read?
A: 0.273 µM

Q: For `O=c1[nH]c2ccc(-n3cnnc3)cc2c(=O)n1O`, which Ki is on record?
A: 0.0695 µM

Q: For `O=c1[nH]c2ccc(Cl)cc2c(=O)n1O`, which Ki is on record?
A: 0.0482 µM

Q: With `O=C(NCc1ccccc1)Nc1cc2c(=O)n(O)c(=O)[nH]c2cc1Cl` as the molecule, how does the Ki read?
A: 0.0069 µM

Q: For `O=C(O)COn1c(=O)[nH]c2cc(Cl)c([N+](=O)[O-])cc2c1=O`, which Ki is on record?
A: 0.018 µM

Q: Which Ki does the source give for `O=C(O)c1ccccc1C(=O)Nc1ccc2[nH]c(=O)n(O)c(=O)c2c1` here?
A: 0.0625 µM

System: HT-29
Experiment: Antiproliferative activity against human HT-29 cells assessed as cell viability at 300 uM after 48 hrs under hypoxic conditions by MTT assay relative to control
Type: functional
Conditions: HT-29, 48 h, read-out: Activity
Outline: as §2

Q: For `O=c1[nH]c2cc(Cl)c([N+](=O)[O-])cc2c(=O)n1O`, which viability at 300 µM is on record?
A: 70.8%

System: HT-29
Experiment: Antiproliferative activity against human HT-29 cells assessed as cell viability at 100 uM after 48 hrs under hypoxic conditions by MTT assay relative to control
Type: functional
Conditions: HT-29, 48 h, read-out: Activity
Outline: as §2

Q: Which viability at 100 µM does the source give for `O=c1[nH]c2cc(Cl)c([N+](=O)[O-])cc2c(=O)n1O` here?
A: 64.6%

System: HT-29
Experiment: Antiproliferative activity against human HT-29 cells assessed as cell viability at 30 uM after 72 hrs under hypoxic conditions by MTT assay relative to control
Type: functional
Conditions: HT-29, 72 h, read-out: Activity
Outline: as §2

Q: Which viability at 30 µM does the source give for `O=c1[nH]c2cc(Cl)c([N+](=O)[O-])cc2c(=O)n1O` here?
A: 41.6%

System: not listed separately
Experiment: Antiproliferative activity against human HT-29 cells assessed as cell viability at 30 uM after 72 hrs under normoxic conditions by MTT assay relative to control
Type: cell-based
Conditions: read-out: Activity
Outline: as §1

Q: Which viability at 72 h, 30 µM does the source give for `O=c1[nH]c2cc(Cl)c([N+](=O)[O-])cc2c(=O)n1O` here?
A: 36.8%

System: not listed separately
Experiment: Antiproliferative activity against human HT-29 cells assessed as cell viability at 300 uM after 72 hrs under normoxic conditions by MTT assay relative to control
Type: cell-based
Conditions: read-out: Activity
Outline: as §1

Q: With `O=c1[nH]c2cc(Cl)c([N+](=O)[O-])cc2c(=O)n1O` as the molecule, how does the viability at 72 h, 300 µM read?
A: 70.3%

Biological target: Carbonic anhydrase 2 (Homo sapiens, UniProt P00918)
Experiment: Inhibition of recombinant human carbonic anhydrase 2 preincubated for 15 mins prior to testing by phenol red based stopped-flow CO2 hydration assay
Conditions: not given

Q: For `O=c1[nH]c2cc(Cl)c(-n3ccnc3)cc2c(=O)n1O`, which Ki is on record?
A: > 10 µM

Q: For `Nc1ccc2[nH]c(=O)n(O)c(=O)c2c1`, which Ki is on record?
A: > 10 µM

Q: For `O=c1[nH]c2ccc(-n3cnnc3)cc2c(=O)n1O`, which Ki is on record?
A: > 10 µM

Q: Which Ki does the source give for `O=c1[nH]c2ccc(Cl)cc2c(=O)n1O` here?
A: > 10 µM

Q: Which Ki does the source give for `O=C(NCc1ccccc1)Nc1cc2c(=O)n(O)c(=O)[nH]c2cc1Cl` here?
A: > 10 µM

Q: With `O=C(O)COn1c(=O)[nH]c2cc(Cl)c([N+](=O)[O-])cc2c1=O` as the molecule, how does the Ki read?
A: > 10 µM

Q: For `O=C(O)c1ccccc1C(=O)Nc1ccc2[nH]c(=O)n(O)c(=O)c2c1`, which Ki is on record?
A: > 10 µM

Q: For `O=c1[nH]c2cc(Cl)c([N+](=O)[O-])cc2c(=O)n1O`, which Ki is on record?
A: > 10 µM

System: not listed separately
Experiment: Antiproliferative activity against human HT-29 cells assessed as cell viability at 30 uM after 48 hrs under normoxic conditions by MTT assay relative to control
Type: cell-based
Conditions: read-out: Activity
Outline: as §1

Q: For `O=c1[nH]c2cc(Cl)c([N+](=O)[O-])cc2c(=O)n1O`, which viability at 48 h, 30 µM is on record?
A: 58.2%

— ChEMBL document CHEMBL4011650, “3-Hydroxy-1H-quinazoline-2,4-dione as a New Scaffold To Develop Potent and Selective Inhibitors of the Tumor-Associated Carbonic Anhydrases IX and XII” (J Med Chem, 2017)
